Source: PubChem (several laboratories)
An excerpt weighted towards active compounds, which were near 3.9% of everything screened.
AHR act: human AHR activation. 320,000 compounds, 2.5% hits. activation, % at 5 µM. P35869. AHR-responsive luciferase reporter cells, luminescence; in the data active means activation above about 47%;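 further: 0% = vehicle wells and 100% = reference agonist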
SR-BI uptake up: enhances SR-BI lipid uptake from DiI-HDL | CHO ldlA[mSR-BI] cells, DiI-HDL uptake fluorescence, 3 h; 100 = double the neutral-control signal | activation, % at 12.5 µM | 320,000 compounds, 0.096% hits | AID 504775;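 active means mean replicate activation of at least 60% and every replicate at or above 60%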;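 further: 0% = median plate neutral-control signal and 100% = twice that signal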
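system = CHO ldlA[mSR-BI] cells, LDL receptor-null, SR-BI overexpressing | medium = Ham's F12 with 0.5% BSA, HEPES 25 mM, pH 7.4 | probe or stimulus = DiI-HDL 10 µg/mL | compound dosing = single-point compound dose | incubation = compound exposure 3 h, 37 °C | technique = DiI fluorescence, bottom read | read-out = cell-associated DiI fluorescence as measure of HDL uptake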
HIF activator: HIF pathway transcriptional activation | 300,000 compounds, 0.32% hits | U2OS HRE-luciferase reporter, luminescence; normalized: DMSO 0%, desferrioxamine 100% | activation, % at 7.5 µM (by protocol);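 active means mean activation of at least 10% of the iron chelator positive control signal, with at least half of replicates also reaching 10%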
SR-BI DiI inh: blocks mouse SR-BI lipid uptake from DiI-HDL | ldlA[mSR-BI] CHO cells, DiI-HDL uptake fluorescence, 3 h | inhibition, % at 12.5 µM | 320,000 compounds, 0.96% hits | AID 488896;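 active means mean replicate inhibition of at least 70% and a set share of replicates each scoring 70 or more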;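 further: 0% = median of neutral control wells and 100% = median of positive control wells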
FXN GAA850 act: frataxin GAA850 promoter activation | HEK293 lucGAA850 FXN promoter luciferase reporter, 24 h; percent of 10 µM SAHA response | activation, % at 6 µM | 360,000 compounds, 0.56% hits | AID 540364;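 active means activation above the average of all compounds screened plus 3 SD, cutoff fixed separately per campaign, cut at about 7.5% in these data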;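 further: 0% = DMSO wells and 100% = 10 µM SAHA wells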
ABCB6 inh MLPCN: inhibitors of human ABC transporter ABCB6. K562-ABCB6 porphyrin accumulation, flow cytometry, 1 h; stronger effect = lower value. fluorescence ratio to DMSO, % at 10 µM. 360,000 compounds, 0.19% hits. AID 602162;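 active means fluorescence ratio to DMSO below 75%, the collection mean minus 3 SD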;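 further: signal is porphyrin accumulated inside mitochondria; 100% equals median channel fluorescence of DMSO control wells; lower ratio means ABCB6 inhibition with less porphyrin fluorescence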
Target sequence (Q9NP58 whole entry, looked up): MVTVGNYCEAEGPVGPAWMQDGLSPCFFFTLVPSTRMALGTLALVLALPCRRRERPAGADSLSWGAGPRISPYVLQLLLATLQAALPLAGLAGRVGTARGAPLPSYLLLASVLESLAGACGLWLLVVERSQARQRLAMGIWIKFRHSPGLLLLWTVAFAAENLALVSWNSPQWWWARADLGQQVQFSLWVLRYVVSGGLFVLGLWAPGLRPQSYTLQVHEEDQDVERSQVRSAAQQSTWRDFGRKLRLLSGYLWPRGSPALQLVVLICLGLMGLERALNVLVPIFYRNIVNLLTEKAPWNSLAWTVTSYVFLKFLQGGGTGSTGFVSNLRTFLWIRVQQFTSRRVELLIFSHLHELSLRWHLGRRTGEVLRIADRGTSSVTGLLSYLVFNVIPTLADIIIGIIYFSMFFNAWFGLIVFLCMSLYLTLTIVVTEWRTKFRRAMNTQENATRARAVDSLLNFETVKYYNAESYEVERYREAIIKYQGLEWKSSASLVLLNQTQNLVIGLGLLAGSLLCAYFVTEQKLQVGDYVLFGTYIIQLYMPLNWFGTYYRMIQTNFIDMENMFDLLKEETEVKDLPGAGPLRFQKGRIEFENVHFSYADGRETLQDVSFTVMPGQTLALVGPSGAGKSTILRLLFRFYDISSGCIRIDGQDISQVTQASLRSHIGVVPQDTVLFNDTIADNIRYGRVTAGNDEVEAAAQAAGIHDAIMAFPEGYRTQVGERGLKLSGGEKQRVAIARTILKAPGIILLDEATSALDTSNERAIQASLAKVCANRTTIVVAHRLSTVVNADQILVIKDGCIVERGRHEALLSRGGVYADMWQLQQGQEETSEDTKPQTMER
Starred values were filed as active, the others as inactive.

Screening COc1ccc(NC(=S)N/N=C/c2ccc(F)c(F)c2)cc1 returned AHR act 114.4*, HIF activator 2.9, FXN GAA850 act 2.3 and ABCB6 inh MLPCN 96.0.
For CCCc1nc2ccc(NC(=O)NCCC(=O)OCC)cc2c(=O)n1Cc1ccc(Cl)cc1 the results were AHR act -1.0, SR-BI uptake up -71.6, HIF activator 0.8, SR-BI DiI inh 71.6*, FXN GAA850 act 2.4 and ABCB6 inh MLPCN 95.0.
`CCOC(=O)c1sc(N)c(C#N)c1CSc1nc2ccc(C)cc2[nH]1` gave AHR act 70.1*, SR-BI uptake up -20.5, HIF activator -0.4, SR-BI DiI inh 20.5, FXN GAA850 act 0.7 and ABCB6 inh MLPCN 98.0.
Screening O=C(OCC(=O)N1CCC(Cc2ccccc2)CC1)c1cc(Br)ccc1O returned AHR act -0.9, SR-BI uptake up -15.5, SR-BI DiI inh 15.4, FXN GAA850 act -1.8 and ABCB6 inh MLPCN 95.0.
`CN1N=C2c3ccccc3CCC2C1c1ccc(C(F)(F)F)cc1` (configuration not stated) gave AHR act 21.2 and HIF activator 3.5.
COc1ccc(NC(=O)c2ccc(COCC(F)(F)C(F)F)cc2)cc1 was read as AHR act -2.3, SR-BI uptake up 16.7, HIF activator 1.8, SR-BI DiI inh -16.7, FXN GAA850 act 2.5 and ABCB6 inh MLPCN 100.0.
`O=C(Nc1ccccc1F)c1oc2ccccc2c1NC(=O)C1CC1` gave AHR act 57.0*, SR-BI uptake up -4.3, HIF activator -1.2, SR-BI DiI inh 4.3, FXN GAA850 act 1.3 and ABCB6 inh MLPCN 102.0.
CCOC(=O)c1cc(C)sc1NC(=O)C(c1ccccc1)c1ccccc1 was read as AHR act 0.3, SR-BI uptake up 19.1, HIF activator 0.0, SR-BI DiI inh -19.1, FXN GAA850 act 2.6 and ABCB6 inh MLPCN 114.0.
`CCS(=O)(=O)N1Cc2ccccc2CC1C(=O)Nc1ccccc1OC` (configuration not stated) gave AHR act 11.2, SR-BI uptake up -4.7, HIF activator 0.4, SR-BI DiI inh 4.7, FXN GAA850 act 3.5 and ABCB6 inh MLPCN 99.0.
Screening O=C(N/N=C/c1cc(Br)ccc1O)c1ccccc1Cl returned AHR act 14.4, SR-BI uptake up -84.2, HIF activator 25.7*, SR-BI DiI inh 84.2*, FXN GAA850 act -4.8 and ABCB6 inh MLPCN 89.0.
O=C(CSC1=NC(=O)C(c2ccccc2)C(=O)N1)Nc1ccccc1Cl (configuration not stated) was read as AHR act 3.6, SR-BI uptake up 21.2, HIF activator -0.9, SR-BI DiI inh -21.2, FXN GAA850 act -1.5 and ABCB6 inh MLPCN 96.0.
For CCOc1ccccc1Nc1nc(-c2sc(NC(=O)c3ccco3)nc2C)cs1 the results were AHR act 66.3*, SR-BI uptake up -58.0, HIF activator -9.1, SR-BI DiI inh 58.0, FXN GAA850 act -1.8 and ABCB6 inh MLPCN 97.0.
`CCOC(=O)c1cccc(Nc2ncnc3ccccc23)c1` gave AHR act 10.9, SR-BI uptake up -21.1, HIF activator 0.2, SR-BI DiI inh 21.1, FXN GAA850 act 0.6 and ABCB6 inh MLPCN 98.0.
For CCc1nc(SCC(=O)Nc2ccc(N(C)C)cc2)n[nH]1 the results were AHR act 3.0, SR-BI uptake up 16.8, HIF activator 2.4, SR-BI DiI inh -16.8, FXN GAA850 act 0.5 and ABCB6 inh MLPCN 96.0.
`Cc1ccc(NC(=O)COC(=O)CCc2c[nH]c3ccccc23)cc1` gave FXN GAA850 act -3.1 and ABCB6 inh MLPCN 94.0.
For CCOC(=O)c1cc(NC(=O)N(C)C2CCCCC2)c(C)nc1C the results were AHR act 2.7, SR-BI uptake up -73.7, HIF activator 0.2, SR-BI DiI inh 73.7*, FXN GAA850 act 0.3 and ABCB6 inh MLPCN 99.0.
For COc1cc2c(cc1NC(=O)CSc1nccn1C)oc1ccccc12 the results were AHR act 77.8*, SR-BI uptake up -61.3, HIF activator 2.1, SR-BI DiI inh 61.3, FXN GAA850 act 2.1 and ABCB6 inh MLPCN 93.0.
